Compounds with a hit are over-represented: about 2.8% of the library has one in this group of screens.
NPY2 pot ag: human NPY-Y2 potentiation or agonism, primary screen; 220,000 tested, 0.45% active; activation, % at 3.6 µM; P49146; cells expressing NPY-Y2, potentiator/agonist read-out; in the data active means activation above about 27%;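 further: cells stimulated with NPY near EC25 plus isoproterenol at EC100; 0% = vehicle plus submaximal agonist and 100% = vehicle plus saturating agonist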
EP2 antag: blocks the human prostaglandin E2 receptor EP2; P43116; C6 glioma cells expressing human EP2, cAMP TR-FRET; cells stimulated with saturating PGE2; inhibition, % at 25 µM; 260,000 tested, 0.52% active; AID 1422;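 active means percent inhibition above 40 after rounding to a whole number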;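 further: rat C6 glioma host cells with rolipram phosphodiesterase inhibitor present; the protocol text gives 20 µM as final concentration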
Target sequence (P43116 whole entry, looked up): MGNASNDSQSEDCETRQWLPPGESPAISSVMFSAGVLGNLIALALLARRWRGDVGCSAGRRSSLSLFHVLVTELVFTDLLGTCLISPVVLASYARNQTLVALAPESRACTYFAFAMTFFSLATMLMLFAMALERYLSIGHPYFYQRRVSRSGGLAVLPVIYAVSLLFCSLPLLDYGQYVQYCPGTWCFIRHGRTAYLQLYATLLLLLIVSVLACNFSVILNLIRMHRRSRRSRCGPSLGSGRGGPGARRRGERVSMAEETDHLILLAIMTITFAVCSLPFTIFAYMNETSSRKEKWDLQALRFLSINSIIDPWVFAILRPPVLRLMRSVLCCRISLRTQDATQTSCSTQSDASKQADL
NPY-Y2 antag: blocks the human neuropeptide Y Y2 receptor; P49146; NPY-Y2 expressing cells, antagonist mode; inhibition, % at 2.7 µM; 140,000 tested, 0.99% active; AID 793; in the data active means inhibition above about 17%;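 further: 0% = vehicle with agonist challenge and 100% = reference antagonist with challenge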
NPY Y1 blocker: antagonists of human neuropeptide Y receptor Y1. P25929. HEK293-CNG Y1 cells, membrane potential fluorescence; NPY at EC95, then isoproterenol. inhibition, % at 3.6 µM. 200,000 tested, 1% active;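 active means inhibition above the campaign mean inhibition of all tested compounds plus 3 SD, cut at about 20% in these data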;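 further: 0% = DMSO wells given NPY plus isoproterenol and 100% = isoproterenol alone without NPY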
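Material: HEK293 Y1/CNG channel cell line; also added: NPY (25 nM), isoproterenol (1 µM), Ro 20-1724 (25 µM); doses: one concentration, 3.6 µM, in 0.4% DMSO; schedule: compound incubation 1 h at room temperature, readout 45 min post-stimulation; technique: membrane potential fluorescence; measure: fluorescence ratio normalized to % inhibition between controls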
NPY1 pot ag: potentiates or activates human NPY-Y1 receptor. P25929. NPY-Y1 expressing cells, potentiator/agonist activation. 220,000 tested, 0.37% active. activation, % at 3.6 µM. AID 1304; in the data active means activation above about 33%, passing the limit was not always enough;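 further: cells stimulated with NPY at EC10 then isoproterenol at EC100; 0% = low agonist plus stimulus and 100% = saturating agonist plus stimulus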
EP2 mod: modulates human prostaglandin E2 receptor EP2 signaling | P43116 | EP2-expressing cells, cAMP HTRF FRET, PGE2 co-stimulation | induction, % at 25 µM | 260,000 tested, 0.83% active;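 active means compounds whose cAMP rise, as percent of the full-agonist control response, exceeds 60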;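 further: rat C6 glioma line stably carrying human EP2 under a CMV promoter; the protocol text gives 20 µM as final concentration; 100% = response of wells given 1 µM PGE2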
EP2 cAMP induct: EP2 receptor cAMP induction, counter-screens negative; shares compounds with EP2 mod; C6 glioma EP2 cells, cAMP HTRF induction; plus low (about EC15) PGE2 agonist; calls only at 20 µM (by protocol); 1,300 tested, 47% active; AID 1080;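 active means cAMP induction above 50% in the main assay while under 30% in all four parallel counter assays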;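 further: rat C6 glioma cells stably expressing human EP2 receptor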
The depositor's hits bear a star.

For Clc1ccc(Cl)c(Nc2ccnc(SCc3ccccc3)n2)c1 the results were EP2 antag 36, EP2 mod 62* and EP2 cAMP induct inactive.
For CCOc1cccc(/C(O)=C2/C(=O)C(=O)N(CCN3CCOCC3)C2c2cccs2)c1 (centres undefined) the results were EP2 antag 10 and EP2 mod 27.
COc1ccc(CN2C(=O)CN=C2Nc2cc(C)ccc2C)cc1 was read as NPY2 pot ag -15, EP2 antag 10, NPY-Y2 antag 4, NPY Y1 blocker 6, NPY1 pot ag 1, EP2 mod 70* and EP2 cAMP induct inactive.
Screening CC1CCN(C(=O)CSc2nc3ccccc3s2)CC1 returned NPY2 pot ag -23, NPY-Y2 antag 13, NPY Y1 blocker 11, NPY1 pot ag -16 and EP2 mod -33.
`Cc1cc2ccccc2nc1SCC(=O)NC1CCCC1` gave NPY2 pot ag -20, EP2 antag 10, NPY Y1 blocker 7, NPY1 pot ag -29, EP2 mod 77* and EP2 cAMP induct inactive.
Screening CCOC(=O)c1[nH]c2ccc(OC)cc2c1NS(=O)(=O)c1ccc(Cl)s1 returned NPY2 pot ag -19, EP2 antag 4, NPY-Y2 antag 4, NPY Y1 blocker 9, NPY1 pot ag -66, EP2 mod 96* and EP2 cAMP induct active.
O=C(CN1CCCCCCC1)Nc1ccc(Cl)cc1Cl was read as NPY2 pot ag 6, EP2 antag 5, NPY Y1 blocker 6, NPY1 pot ag 15, EP2 mod 66* and EP2 cAMP induct inactive.
For CC1CCCN(c2nc3c(c(=O)[nH]2)CCN(Cc2cccn2C)C3)C1 (centres undefined) the results were EP2 mod -19.
Screening COc1ccc(C(c2nnnn2Cc2cccs2)N2CCN(c3ccc(OC)cc3)CC2)cc1 (centres undefined) returned EP2 antag 9 and EP2 mod 9.
COCCNC(=O)c1ccccc1NC(=O)CN1C(=O)c2cccc3cccc1c23 was read as EP2 antag 9 and EP2 mod -42.
COc1ccc(C(=O)N2CCCC(c3ccnc4cc(C)nn34)C2)cc1OC (centres undefined) was read as EP2 mod -15.
Cc1ccc(C(=O)N2N=C(c3ccccc3)CC2(O)C(F)(F)F)o1 (centres undefined) was read as NPY2 pot ag 5, EP2 antag 7, NPY Y1 blocker 4, NPY1 pot ag -22, EP2 mod 70* and EP2 cAMP induct inactive.
`Cc1sc(NC(=O)c2ccccc2F)c(CN2CCCCC2)c1C` gave NPY2 pot ag -6, EP2 antag 17, NPY-Y2 antag 2, NPY Y1 blocker -1, NPY1 pot ag -21, EP2 mod 84* and EP2 cAMP induct inactive.
`CCOc1cc(CCC(=O)Nc2cc3c(cc2C)OCCO3)on1` gave EP2 antag 0 and EP2 mod 20.
For COc1ccc(OC)c(C(=O)c2coc3ccc(OC(C)=O)cc23)c1 the results were NPY2 pot ag -9, EP2 antag 14, NPY-Y2 antag 3, NPY Y1 blocker -1, NPY1 pot ag -22 and EP2 mod -7.
`Cc1ccc(C)c(Nc2ncnc(N)c2[N+](=O)[O-])c1` gave NPY2 pot ag 13, EP2 antag 7, NPY-Y2 antag 1, NPY Y1 blocker -2, NPY1 pot ag 15 and EP2 mod 25.
Screening COc1ccc(N2CCN(c3nc4c(c(=O)[nH]c(=O)n4C)n3Cc3cccc(C)c3)CC2)cc1 returned NPY2 pot ag -10, EP2 antag 7, NPY-Y2 antag -1, NPY Y1 blocker 1, NPY1 pot ag -12, EP2 mod 70* and EP2 cAMP induct inactive.
